Legend:
HeLa = assay: In vitro anticellular activity tested against HeLa S3 cells; format: functional, cell-based; conditions: Homo sapiens
Summary of the method: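 HeLa S3 cells seeded on day 0, then exposed to drug for 1 h on day 1; anticellular activity determined by a previously described method.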

Mus musculus [1] = assay: In vivo antitumor activity against lymphatic leukemia P388 cells resistant to mitomycin C (MMC) was measured as maximal increase in life span of the treated mice at optimal dose of 25 mg/kg; format: functional
Mus musculus [2] = assay: In vivo antitumor activity against lymphatic leukemia P388 cells sensitive to mitomycin C (MMC) was measured as maximal increase in life span of the treated mice at optimal dose of 50 mg/kg; format: functional
Mus musculus [3] = assay: Effective dose that gave 50% inhibition of tumor growth was calculated towards sarcoma 180 cells which were inoculated subcutaneously to the axillary region of ddY mice; format: functional; conditions: Mus musculus, 180, sc
Summary of the method: (§1)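 Sarcoma 180 cells implanted sc in the axillary region of ddY mice on day 0; compounds given iv on day 1. Tumor volume compared treated versus control (T/C). 50% growth-inhibitory dose calculated from the dose-response curve; optimal dose also recorded.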

CCRF S-180 = assay: Optimal dose towards sarcoma 180 cells, inoculated subcutaneously to the axillary region of ddY mice; format: functional, Mus musculus; summary of the method: as §1
Mus musculus [4] = assay: In vivo antitumor activity against lymphatic leukemia P388 cells resistant to mitomycin C (MMC) was measured as maximal increase in life span of the treated mice at optimal dose of 46 mg/kg; format: functional
Mus musculus [5] = assay: In vivo antitumor activity against lymphatic leukemia P388 cells sensitive to mitomycin C (MMC) was measured as maximal increase in life span of the treated mice at optimal dose of 3.1 mg/kg; format: functional
Mus musculus [6] = assay: In vivo antitumor activity against lymphatic leukemia P388 cells resistant to mitomycin C (MMC) was measured as maximal increase in life span of the treated mice at optimal dose of 3.1 mg/kg; format: functional
Mus musculus [7] = assay: In vivo antitumor activity against lymphatic leukemia P388 cells resistant to mitomycin C (MMC) was measured as maximal increase in life span of the treated mice at optimal dose of 1.6 mg/kg; format: functional
Mus musculus [8] = assay: In vivo antitumor activity against lymphatic leukemia P388 cells sensitive to mitomycin C (MMC) was measured as maximal increase in life span of the treated mice at optimal dose of 13 mg/kg; format: functional

Compound	IC50 (HeLa) [µM]	further results
CO[C@@]12[C@H](COC(N)=O)C3=C(C(=O)C(CSC(C)C)=C(N)C3=O)N1C[C@@H]1N[C@@H]12	5.4	ILS at 25 mg/kg (Mus musculus [1]): 30%; ILS at 50 mg/kg (Mus musculus [2]): 58%; ED50 (Mus musculus [3]): 8.4 mg/kg; OD (CCRF S-180): 25 mg/kg
CO[C@@]12[C@H](COC(N)=O)C3=C(C(=O)C(CSc4ccccc4O)=C(N)C3=O)N1C[C@@H]1N[C@@H]12	2.2	ILS at 46 mg/kg (Mus musculus [4]): > 67%; ED50 (Mus musculus [3]): 22 mg/kg; OD (CCRF S-180): 46 mg/kg
CO[C@@]12[C@H](COC(N)=O)C3=C(C(=O)C(CSCCO)=C(N)C3=O)N1C[C@@H]1N[C@@H]12	> 100	
CO[C@@]12[C@H](COC(N)=O)C3=C(C(=O)C(CSc4nc5ccccc5o4)=C(N)C3=O)N1C[C@@H]1N[C@@H]12	5.1	
CO[C@@]12[C@H](COC(N)=O)C3=C(C(=O)C(CSc4ncccc4O)=C(N)C3=O)N1C[C@@H]1N[C@@H]12	0.19	ILS at 3.1 mg/kg (Mus musculus [5]): 49%; ILS at 3.1 mg/kg (Mus musculus [6]): 26%; ED50 (Mus musculus [3]): 3.7 mg/kg; OD (CCRF S-180): 6.3 mg/kg
CO[C@@]12[C@H](COC(N)=O)C3=C(C(=O)C(CSc4ccccc4C(C)C)=C(N)C3=O)N1C[C@@H]1N[C@@H]12	27	
CO[C@@]12[C@H](COC(N)=O)C3=C(C(=O)C(CSCC4CC4)=C(N)C3=O)N1C[C@@H]1N[C@@H]12	1.1	ILS at 1.6 mg/kg (Mus musculus [7]): > 115%; ED50 (Mus musculus [3]): 13 mg/kg; ILS at 13 mg/kg (Mus musculus [8]): 43%; OD (CCRF S-180): 25 mg/kg
CO[C@@]12[C@H](COC(N)=O)C3=C(C(=O)C(CSCC(O)CO)=C(N)C3=O)N1C[C@@H]1N[C@@H]12 (stereo not given in full)	> 100	
CO[C@@]12[C@H](COC(N)=O)C3=C(C(=O)C(CO)=C(N)C3=O)N1C[C@@H]1N[C@@H]12	> 29	
CO[C@@]12[C@H](COC(N)=O)C3=C(C(=O)C4=C(Nc5ccccc5SC4)C3=O)N1C[C@@H]1N[C@@H]12	0.31	ILS at 25 mg/kg (Mus musculus [1]): 48%; ED50 (Mus musculus [3]): 35 mg/kg; ILS at 13 mg/kg (Mus musculus [8]): 36%; OD (CCRF S-180): 100 mg/kg
CO[C@@]12[C@H](COC(N)=O)C3=C(C(=O)C4=C(NCCSC4)C3=O)N1C[C@@H]1N[C@@H]12	1.3	
CO[C@@]12[C@H](COC(N)=O)C3=C(C(=O)C(CSC4=NCCS4)=C(N)C3=O)N1C[C@@H]1N[C@@H]12	0.82	ILS at 3.1 mg/kg (Mus musculus [5]): 62%; ILS at 3.1 mg/kg (Mus musculus [6]): 64%; ED50 (Mus musculus [3]): 5.9 mg/kg; OD (CCRF S-180): 6.3 mg/kg
COCC1=C(N)C(=O)C2=C(C1=O)N1CC3C(N3C)[C@]1(OC)[C@@H]2COC(N)=O (stereo not given in full)	> 100	
CO[C@@]12[C@H](COC(N)=O)C3=C(C(=O)C(C[S+]([O-])C(C)C)=C(N)C3=O)N1C[C@@H]1N[C@@H]12 (stereo not given in full)	> 10	
CO[C@@]12[C@H](COC(N)=O)C3=C(C(=O)C(CSc4ccc(O)cc4)=C(N)C3=O)N1C[C@@H]1N[C@@H]12	116	
CCCCCCCCCCCCSCC1=C(N)C(=O)C2=C(C1=O)N1C[C@@H]3N[C@@H]3[C@]1(OC)[C@@H]2COC(N)=O	5.5	
CO[C@@]12[C@H](COC(N)=O)C3=C(C(=O)C(CS(=O)(=O)C(C)C)=C(N)C3=O)N1C[C@@H]1N[C@@H]12	> 10	
CO[C@@]12[C@H](COC(N)=O)C3=C(C(=O)C(CSc4ccccc4Br)=C(N)C3=O)N1C[C@@H]1N[C@@H]12	48	
CO[C@@]12[C@H](COC(N)=O)C3=C(C(=O)C(CSc4ncc[nH]4)=C(N)C3=O)N1C[C@@H]1N[C@@H]12	92	
CO[C@@]12[C@H](COC(N)=O)C3=C(C(=O)C(CSc4nnnn4C)=C(N)C3=O)N1C[C@@H]1N[C@@H]12	0.12	
COCC1=C(OC)C(=O)C2=C(C1=O)N1CC3NC3[C@]1(OC)[C@@H]2COC(N)=O (stereo not given in full)	0.12	
CO[C@@]12[C@H](COC(N)=O)C3=C(C(=O)C(CSc4nccn4C)=C(N)C3=O)N1C[C@@H]1N[C@@H]12	0.76	

Compound	IC50 (HeLa) [µM]	further results
CCSCC1=C(N)C(=O)C2=C(C1=O)N1C[C@@H]3N[C@@H]3[C@]1(OC)[C@@H]2COC(N)=O	2.2	
CO[C@@]12[C@H](COC(N)=O)C3=C(C(=O)C(CSC4OC(CO)C(O)C(O)C4O)=C(N)C3=O)N1C[C@@H]1N[C@@H]12 (stereo not given in full)	82	
COc1ccccc1SCC1=C(N)C(=O)C2=C(C1=O)N1C[C@@H]3N[C@@H]3[C@]1(OC)[C@@H]2COC(N)=O	2.3	
CO[C@@]12[C@H](COC(N)=O)C3=C(C(=O)C(CSc4cccs4)=C(N)C3=O)N1C[C@@H]1N[C@@H]12	4.9	ILS at 46 mg/kg (Mus musculus [4]): > 56%; ED50 (Mus musculus [3]): 29 mg/kg; OD (CCRF S-180): 46 mg/kg
COc1ccc(SCC2=C(N)C(=O)C3=C(C2=O)N2C[C@@H]4N[C@@H]4[C@]2(OC)[C@@H]3COC(N)=O)cc1	14	
COCC1=C(N)C(=O)C2=C(C1=O)N1CC3NC3[C@]1(OC)[C@@H]2COC(N)=O (stereo not given in full)	2.6	
CCCCOCC1=C(N)C(=O)C2=C(C1=O)N1C[C@@H]3N[C@@H]3[C@]1(OC)[C@@H]2COC(N)=O	19	
CCCOCC1=C(N)C(=O)C2=C(C1=O)N1C[C@@H]3N[C@@H]3[C@]1(OC)[C@@H]2COC(N)=O	5.3	
CO[C@@]12[C@H](COC(N)=O)C3=C(C(=O)C(CSc4nnc(C)s4)=C(N)C3=O)N1C[C@@H]1N[C@@H]12	1.1	
CO[C@@]12[C@H](COC(N)=O)C3=C(C(=O)C(CSCc4ccccc4)=C(N)C3=O)N1C[C@@H]1N[C@@H]12	2.2	
C=CCOCC1=C(N)C(=O)C2=C(C1=O)N1C[C@@H]3N[C@@H]3[C@]1(OC)[C@@H]2COC(N)=O	5.5	
CO[C@@]12[C@H](COC(N)=O)C3=C(C(=O)C(CSc4ccccc4Cl)=C(N)C3=O)N1C[C@@H]1N[C@@H]12	7.3	
COCC1=C(N)C(=O)C2=C(C1=O)N1C[C@H]3[C@H](N3C)[C@]1(O)[C@H]2COC(N)=O (stereo not given in full)	> 82	
CO[C@@]12[C@H](COC(N)=O)C3=C(C(=O)C(CSc4nc(C)cc(C)n4)=C(N)C3=O)N1C[C@@H]1N[C@@H]12	1.1	ILS at 3.1 mg/kg (Mus musculus [5]): 50%; OD (CCRF S-180): 6.3 mg/kg
CO[C@@]12[C@H](COC(N)=O)C3=C(C(=O)C(COCc4ccccc4)=C(N)C3=O)N1C[C@@H]1N[C@@H]12	5.5	
CO[C@@]12[C@H](COC(N)=O)C3=C(C(=O)C(CSc4nc[nH]n4)=C(N)C3=O)N1C[C@@H]1N[C@@H]12	6.8	
CO[C@@]12[C@H](COC(N)=O)C3=C(C(=O)C(CSc4ccccc4)=C(N)C3=O)N1C[C@@H]1N[C@@H]12	1	ILS at 50 mg/kg (Mus musculus [2]): 45%; ED50 (Mus musculus [3]): 6.1 mg/kg; OD (CCRF S-180): 22 mg/kg
CO[C@@]12[C@H](COC(N)=O)C3=C(C(=O)C(CSc4nnnn4-c4ccccc4)=C(N)C3=O)N1C[C@@H]1N[C@@H]12	0.27	
CO[C@@]12[C@H](COC(N)=O)C3=C(C(=O)C(CSc4ccccn4)=C(N)C3=O)N1C[C@@H]1N[C@@H]12	1.8	
CO[C@@]12[C@H](COC(N)=O)C3=C(C(=O)C(CSc4ccc([N+](=O)[O-])cc4)=C(N)C3=O)N1C[C@@H]1N[C@@H]12	0.78	
CO[C@@]12[C@H](COC(N)=O)C3=C(C(=O)C(CSc4ccc(Cl)cc4)=C(N)C3=O)N1C[C@@H]1N[C@@H]12	53	
COC1=C(C)C(=O)C2=C(C1=O)[C@@H](COC(N)=O)[C@@]1(OC)[C@H]3N[C@H]3CN21 [MITOMYCIN A]	0.0024	
